Data: ChEMBL document CHEMBL3526004, “Interaction of silymarin flavonolignans with organic anion-transporting polypeptides” (Drug Metab Dispos, 2013)

Assays:
[1] = target: T1, Solute carrier organic anion transporter family member 1B1 (Homo sapiens, UniProt Q9Y6L6); test: Inhibition of OATP1B1 (unknown origin) expressed in HEK293 cells assessed as reduction of [3H]estradiol-17beta-glucuronide uptake at 10 uM after 3 mins by beta-counting; assay type: ADME, cell-based; details: hek293, 0.05 h
T1 sequence (Q9Y6L6 whole entry): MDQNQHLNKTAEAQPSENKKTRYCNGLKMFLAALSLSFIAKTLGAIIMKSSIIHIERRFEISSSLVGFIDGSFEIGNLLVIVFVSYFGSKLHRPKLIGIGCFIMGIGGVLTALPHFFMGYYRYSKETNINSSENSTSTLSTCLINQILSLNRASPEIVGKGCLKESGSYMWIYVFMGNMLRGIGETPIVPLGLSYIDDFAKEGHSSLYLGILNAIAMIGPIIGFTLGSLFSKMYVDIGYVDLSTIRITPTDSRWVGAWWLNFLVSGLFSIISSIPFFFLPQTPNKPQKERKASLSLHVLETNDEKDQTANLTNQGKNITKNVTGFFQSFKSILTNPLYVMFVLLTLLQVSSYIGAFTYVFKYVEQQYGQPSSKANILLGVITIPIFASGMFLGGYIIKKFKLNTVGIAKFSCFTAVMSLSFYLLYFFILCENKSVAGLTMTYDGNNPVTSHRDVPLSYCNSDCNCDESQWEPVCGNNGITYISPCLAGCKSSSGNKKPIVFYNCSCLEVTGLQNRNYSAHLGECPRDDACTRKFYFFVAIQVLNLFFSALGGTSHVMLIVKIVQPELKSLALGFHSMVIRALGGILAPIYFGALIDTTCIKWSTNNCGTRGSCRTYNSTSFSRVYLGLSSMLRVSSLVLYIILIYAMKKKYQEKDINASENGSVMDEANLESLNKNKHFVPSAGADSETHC
Procedure, shortened: (§1)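 Confluent cells were washed in PBS, then given 1 µM [3H]-E2 17G (OATP1B1, OATP1B3 HEK293) or 1 µM [3H]-E1S (OATP2B1 MDCKII) with 10 µM compound in HBSS pH 7.4 for 3 min at 37°C. Uptake into mock or parental cells was subtracted after protein normalization. Results are % vehicle, mean ± SD of at least three experiments in triplicate.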

[2] = target: T2, Solute carrier organic anion transporter family member 2B1 (Homo sapiens, UniProt O94956); test: Inhibition of OATP2B1 (unknown origin) expressed in MDCK2 cells assessed as reduction of [3H]estrone-3-sulfate uptake at 10 uM after 3 mins by beta-counting; assay type: ADME, cell-based; details: mdck-ii, 0.05 h; procedure, shortened: as §1
T2 sequence (O94956 whole entry): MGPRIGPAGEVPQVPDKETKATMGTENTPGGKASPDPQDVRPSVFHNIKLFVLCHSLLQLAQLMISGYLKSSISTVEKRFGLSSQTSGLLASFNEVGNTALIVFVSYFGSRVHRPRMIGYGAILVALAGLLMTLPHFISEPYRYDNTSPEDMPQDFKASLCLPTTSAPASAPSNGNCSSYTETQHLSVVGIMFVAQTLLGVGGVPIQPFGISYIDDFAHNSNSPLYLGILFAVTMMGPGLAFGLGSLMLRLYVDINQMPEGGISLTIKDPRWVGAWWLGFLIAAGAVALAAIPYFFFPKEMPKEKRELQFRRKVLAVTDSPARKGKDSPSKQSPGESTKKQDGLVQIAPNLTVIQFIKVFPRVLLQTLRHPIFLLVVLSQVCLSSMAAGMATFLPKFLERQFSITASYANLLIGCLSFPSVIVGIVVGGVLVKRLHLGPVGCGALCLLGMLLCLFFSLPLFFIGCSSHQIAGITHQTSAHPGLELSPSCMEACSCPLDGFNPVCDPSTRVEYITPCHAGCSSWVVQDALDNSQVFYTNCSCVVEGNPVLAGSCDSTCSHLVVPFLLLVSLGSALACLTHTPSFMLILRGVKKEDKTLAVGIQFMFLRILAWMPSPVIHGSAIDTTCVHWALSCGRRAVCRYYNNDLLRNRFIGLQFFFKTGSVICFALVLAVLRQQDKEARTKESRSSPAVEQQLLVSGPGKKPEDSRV

[3] = target: T3, Solute carrier organic anion transporter family member 1B3 (Homo sapiens, UniProt Q9NPD5); test: Inhibition of OATP1B3 (unknown origin) expressed in HEK293 cells assessed as reduction of [3H]estradiol-17beta-glucuronide uptake at 10 uM after 3 mins by beta-counting; assay type: ADME, cell-based; details: hek293, 0.05 h; procedure, shortened: as §1
T3 sequence (Q9NPD5 whole entry): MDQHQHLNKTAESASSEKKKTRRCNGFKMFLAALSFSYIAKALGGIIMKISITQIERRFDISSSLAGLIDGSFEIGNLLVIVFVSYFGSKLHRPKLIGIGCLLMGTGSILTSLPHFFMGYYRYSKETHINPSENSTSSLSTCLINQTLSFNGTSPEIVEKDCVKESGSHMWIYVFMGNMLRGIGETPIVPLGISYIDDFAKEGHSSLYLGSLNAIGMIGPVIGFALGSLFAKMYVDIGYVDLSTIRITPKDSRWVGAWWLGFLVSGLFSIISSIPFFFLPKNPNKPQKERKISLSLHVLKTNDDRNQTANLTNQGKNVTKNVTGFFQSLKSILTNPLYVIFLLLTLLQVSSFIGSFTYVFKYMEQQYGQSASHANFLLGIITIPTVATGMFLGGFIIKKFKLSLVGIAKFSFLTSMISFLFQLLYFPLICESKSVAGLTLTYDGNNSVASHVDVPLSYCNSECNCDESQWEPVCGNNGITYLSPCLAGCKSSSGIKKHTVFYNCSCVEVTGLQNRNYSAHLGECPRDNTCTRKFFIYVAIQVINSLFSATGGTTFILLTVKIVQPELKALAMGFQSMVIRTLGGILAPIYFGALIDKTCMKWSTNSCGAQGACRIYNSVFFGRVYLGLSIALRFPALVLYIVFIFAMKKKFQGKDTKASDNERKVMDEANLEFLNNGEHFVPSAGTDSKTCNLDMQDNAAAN

[4] = target: T1, Solute carrier organic anion transporter family member 1B1; test: Inhibition of OATP1B1 (unknown origin) expressed in HEK293 cells assessed as reduction of [3H]estradiol-17beta-glucuronide uptake after 3 mins by beta-counting; assay type: ADME, cell-based
Procedure, shortened: (§2)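 Transfected HEK293 (G418) or MDCKII (hygromycin B) cells were co-incubated with 0-100 µM compound and [3H]-E2 17G (1 µM, 0.25 µCi/ml; OATP1B1, OATP1B3) or [3H]-E1S (1 µM; OATP2B1) in HBSS pH 7.4, 3 min at 37°C. OATP-negative uptake was subtracted, and results expressed as % vehicle. Two experiments were run in duplicate. IC50 came from non-linear dose-response fits.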

[5] = target: T2, Solute carrier organic anion transporter family member 2B1; test: Inhibition of OATP2B1 (unknown origin) expressed in MDCK2 cells assessed as reduction of [3H]estrone-3-sulfate uptake after 3 mins by beta-counting; assay type: ADME, cell-based, MDCK-II; procedure, shortened: as §2
[6] = target: T3, Solute carrier organic anion transporter family member 1B3; test: Inhibition of OATP1B3 (unknown origin) expressed in HEK293 cells assessed as reduction of [3H]estradiol-17beta-glucuronide uptake after 3 mins by beta-counting; assay type: ADME, cell-based; procedure, shortened: as §2

| SMILES | inhibition (INH) [1] | inhibition (INH) [2] | inhibition (INH) [3] | IC50 [4] | IC50 [5] | IC50 [6] |
| --- | --- | --- | --- | --- | --- | --- |
| COc1cc([C@@H]2Oc3ccc([C@H]4Oc5cc(O)cc(O)c5C(=O)[C@@H]4O)cc3O[C@H]2CO)ccc1O [ISOSILYBIN B] | Active | Active | Active |  |  |  |
| COc1cc(C2Oc3c(O)cc([C@H]4Oc5cc(O)cc(O)c5C(=O)[C@@H]4O)cc3C2CO)ccc1O (stereo partly drawn) [SILICRISTIN] | Not Active | Active |  | 9 µM | 3.6 µM | 36.4 µM |
| COc1cc([C@H]2Oc3ccc([C@H]4Oc5cc(O)cc(O)c5C(=O)[C@@H]4O)cc3O[C@@H]2CO)ccc1O [ISOSILYBIN A] | Active | Active |  |  |  |  |
| COc1cc([C@@H]2[C@H]3CO[C@@]4(O)C(=O)[C@@H]2C=C([C@H]2Oc5cc(O)cc(O)c5C(=O)[C@@H]2O)[C@@H]34)ccc1O [SILIDIANIN] | Active | Active | Active |  |  |  |
